Here are results for two compounds from article PMC3752283 (The Analyst, 2013).

Positions of bridges follow the written chain, without caps; N, C: chain ends. Non-standard residues stand in square brackets, D forms with d. Residues, ends and D or L forms follow the SMILES beside them. *: point of attachment. 6FAM = O=C1OC2(c3ccc(O)cc3Oc3cc(O)ccc32)c2cc(C(=O)*)ccc21; PEG3 = NCCOCCOCCOCCC(=O)O Bounds are passed on as bounds.

The nature of this data set: Lysate degradation assay. The class given is in vitro ADME, mouse. Particulars: for time for 90% degradation of the peptide: Baf/BCR-ABL cell lysate, 3 mg mL^-1 protein, 2 μM peptide, 37 °C, CE-LIF; for half-life at 2 μM: mouse, Baf/BCR-ABL cell lysate (cytosolic), pH 7.4. Summed up: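 Mouse B-cell lymphoma Baf/BCR-ABL cells washed and resuspended in cold ECB (pH 7.4), then lysed by three cycles of liquid nitrogen (1 min) and 37 °C thaw; supernatant kept after 14,000 × g, 4 °C, 5 min. Peptide at 2 μM in lysate (3 mg mL−1 protein), 37 °C, triplicate. Timed aliquots quenched with HCl (100 mM final) and 95 °C for 4 min. Intact fraction = intact-peak area / total peak area.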

As for `CC[C@H](C)[C@H](NC(=O)[C@H](C)NC(=O)[C@H](CCC(=O)O)NC(=O)[C@H](CCCCNC(=O)c1ccc2c(c1)C1(OC2=O)c2ccc(O)cc2Oc2cc(O)ccc21)NC(=O)CCOCCOCCOCCNC(=O)CCOCCOCCOCCNC(=O)[C@@H]1CSCC(=O)N[C@@H](Cc2c[nH]c3ccccc23)C(=O)N2CCC[C@@H]2C(=O)NCC(=O)N[C@@H](CCCNC(=N)N)C(=O)N1)C(=O)N[C@@H](Cc1ccc(O)cc1)C(=O)N[C@@H](C)C(=O)N[C@@H](C)C(=O)N1CCC[C@H]1C(=O)N[C@@H](Cc1ccccc1)C(=O)N[C@@H](C)C(=O)N[C@@H](CCCCN)C(=O)N[C@@H](CCCCN)C(=O)N[C@@H](CCCCN)C(N)=O` [Peptide 4] ({CH2CO}-W[dP]GRC[PEG3][PEG3]K(6FAM)EAIYAAPFAKKK-NH2; thioether N-5), the “time for 90% degradation of the peptide” value is on record as 25 min and the half-life at 2 μM was 9.2 ± 1.2 min.
As for `CC[C@H](C)[C@H](NC(=O)[C@H](C)NC(=O)[C@H](CCC(=O)O)NC(=O)[C@H](CCCCNC(=O)c1ccc2c(c1)C1(OC2=O)c2ccc(O)cc2Oc2cc(O)ccc21)NC(=O)CCOCCOCCOCCNC(=O)CCOCCOCCOCCNC(=O)[C@H](CCCNC(=N)N)NC(=O)CNC(=O)[C@H]1CCCN1C(=O)[C@@H](N)Cc1c[nH]c2ccccc12)C(=O)N[C@@H](Cc1ccc(O)cc1)C(=O)N[C@@H](C)C(=O)N[C@@H](C)C(=O)N1CCC[C@H]1C(=O)N[C@@H](Cc1ccccc1)C(=O)N[C@@H](C)C(=O)N[C@@H](CCCCN)C(=O)N[C@@H](CCCCN)C(=O)N[C@@H](CCCCN)C(N)=O` [Peptide 2] (H-W[dP]GR[PEG3][PEG3]K(6FAM)EAIYAAPFAKKK-NH2; N-terminus assumed), the “time for 90% degradation of the peptide” value was at most 10 min and the half-life at 2 μM worked out at 4.8 ± 0.4 min. The “increase in half-life over the control peptide” value (Baf/BCR-ABL cytosolic lysate) is reported as about 10 fold.
